Measured values from paper PMC8521312 (The EMBO Journal, 2021).
Entries after “also recorded” stand apart in the source; their conditions may differ.

Columns and labels:
[1] = system: nucleolin mRNA and protein; assay: Nucleolin knockdown in DRG neurons; type: cell-based, rat; conditions: siRNA targeting 3′UTR of nucleolin mRNA, 50 nM printed for control siRNAs; 96 h
Method in brief: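 Three hours after plating, neurons were transfected with control siRNA (50 nM as printed) or either of two siRNAs against the nucleolin 3′UTR using a lipid transfection reagent. Cultures were fixed 96 h later for FISH/immunofluorescence. Sister cultures gave mRNA by RT-ddPCR and protein by immunoblot (milk block, HRP secondary 1:10,000, ECL).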

AS1411 DNA aptamer = assay: ELISA assay for AS1411-binding peptides; conditions: 0.04 μM aptamer, PBS, 1 h, room temperature, n = 3 technical replicates
Method in brief: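 Streptavidin-coated wells were washed in PBS-T, loaded with 0.025 μM biotinylated peptide for 1 h at room temperature, and blocked with 1% BSA/PBS for 30 min at 37°C. DIG-labelled aptamer or control aptamer was added, then HRP anti-DIG (1/2,000 in 1% BSA-PBS, 30 min, 37°C). TMB substrate was read by absorbance at […]. PBS-T washes were done between steps.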

axonal Inpp5f mRNA = assay: FISH of axonal Inpp5f mRNA in DRG neurons; type: cell-based, rat; conditions: 10 µM AS1411 or control aptamer, 48 h, replated 18 h; n = 11–19 cells per sample; P < 0.05
[2] = system: nucleolin-Kif5a motor complex; conditions: ref Perry et al, 2016, cited from earlier work
HEK-293 cells = assay: Hypotonic challenge; type: cell-based, human; conditions: ddH2O, n = 24 cells per sample, p < 0.05, p < 0.01
DRG neurons = assay: Hypotonic challenge; type: cell-based, mouse; conditions: ddH2O, 17–24 cells per sample, three biological repeats

In the case of “siRNA 1: GUUGAAUGACAGAGCCUUUUU; siRNA 2: GGACAUUCCAAGACAGUAAUU”, the “endogenous nucleolin mRNA and protein” value [1] is reported as “significantly reduced”.

For GGTGGTGGTGGTTGTGGTGGTGGTGG [AS1411], the “binding of aptamer to GAR-derived peptides of 22–28 residues” value (AS1411 DNA aptamer) is given as “showed binding”, the “axonal Inpp5f mRNA (FISH)” value (axonal Inpp5f mRNA) is given as “significant reduction in axonal Inpp5f mRNA” and the axonal growth ([2]; AS1411 perturbation of kinesin–nucleolin interactions) is given as “accelerated axonal growth”. For the same molecule, the “association of nucleolin with Kif5a motor complex” value [2] was “reduced; also recorded: perturbs the association of nucleolin with the Kif5a motor complex” and the “nucleolin localization to axons” value [2] was “perturbs nucleolin localization to axons”.

B1: Ncl ΔGAR: HA-Dendra2-nucleolin with a GAR domain deletion (protein)
chain: MVKLAKAGKTHGEAKKMAPPPKEVEEDSEDEEMSEDEDDSSGEEEVVIPQKKGKKATTTPAKKVVVSQTKKAAVPTPAKKAAVTPGKKAVATPAKKNITPAKVIPTPGKKGAAQAKALVPTPGKKGAATPAKGAKNGKNAKKEDSDEDEDEEDEDDSDEDEDDEEEDEFEPPIVKGVKPAKAAPAAPASEDEEDDEDEDDEEDDDEEEEDDSEEEVMEITTAKGKKTPAKVVPMKAKSVAEEEDDEEEDEDDEDEDDEEEDDEDDDEEEEEEEPVKAAPGKRKKEMTKQKEAPEAKKQKVEGSEPTTPFNLFIGNLNPNKSVNELKFAISELFAKNDLAVVDVRTGTNRKFGYVDFESAEDLEKALELTGLKVFGNEIKLEKPKGRDSKKVRAARTLLAKNLSFNITEDELKEVFEDAMEIRLVSQDGKSKGIAYIEFKSEADAEKNLEEKQGAEIDGRSVSLYYTGEKGQRQERTGKTSTWSGESKTLVLSNLSYSATKETLEEVFEKATFIKVPQNPHGKPKGYAFIEFASFEDAKEALNSCNKMEIEGRTIRLELQGSNSRSQPSKTLFVKGLSEDTTEETLKESFEGSVRARIVTDRETGSSKGFGFVDFNSEEDAKAAKEAMEDGEIDGNKVTLDWAKPKKPQGKKTKFE
modifications: left off: HA, N-terminal, kept | Dendra2, N-terminal, kept
With B1 the “reduction of nucleolar signal on hypotonic challenge, FL vs ΔGAR” value (HEK-293 cells) was “Significant differences between full‐length and GAR deletion nucleolin” and the “reduction of nucleolar signal on hypotonic challenge, FL vs ΔGAR” value (DRG neurons) was “no difference between full‐length and ΔGAR mutant nucleolin”.
